Laboratory results from ChEMBL document CHEMBL5058577, “EUbOPEN Chemogenomics Library 2 (Multiplex)” (2022).

Test system: HEK-293T
Test: Multiplex assay against HEK293T
Format: toxicity, cell-based
Conditions: human
In short: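 At seeding, live cells were stained with Hoechst33342, BioTracker Green Microtubule Cytoskeleton Dye, MitoTracker Red and Annexin V Alexa Fluor 680. After compound addition they were imaged on a CQ1 microscope at 37°C and 5% CO2, and CellPathfinder machine-learning gating sorted them into Hoechst high-intensity objects or normal cells, with normal cells further split into healthy, pyknosed or fragmented nuclei and pyknosed cells into mitotic or apoptotic. Tubulin, mitochondrial-mass and membrane-permeability phenotypes are given as per cents of cells with healthy nuclei.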

[1] = 12 h, 1 µM, compound concentration 1 uM, replicate 1
[2] = 12 h, 1 µM, compound concentration 1 uM, replicate 2
[3] = 12 h, 10 µM, compound concentration 10 uM, replicate 1
[4] = 12 h, 10 µM, compound concentration 10 uM, replicate 2
[5] = 24 h, 1 µM, compound concentration 1 uM, replicate 1
[6] = 24 h, 1 µM, compound concentration 1 uM, replicate 2
[7] = 24 h, 10 µM, compound concentration 10 uM, replicate 1
[8] = 24 h, 10 µM, compound concentration 10 uM, replicate 2
[9] = 48 h, 1 µM, compound concentration 1 uM, replicate 1
[10] = 48 h, 1 µM, compound concentration 1 uM, replicate 2
[11] = 48 h, 10 µM, compound concentration 10 uM, replicate 1
[12] = 48 h, 10 µM, compound concentration 10 uM, replicate 2

Cc1ccc(OCC(O)C(C)NC(C)C)c2c1CCC2.Cl (stereo not given)
Population Apoptotic (%) [1]: 34%
Population Fragmented Nuclei (%) [1]: 6%
Population Healthy Nuclei (%) [1]: 81%
Population Hoechst High Intensity Objects (%) [1]: 5%
Population Membrane Permeable-Phenotype (%) [1]: 0%
Population Mitochondria Different-Phenotype (%) [1]: 54%
Population Mitotic Cells (%) [1]: 65%
Population Normal (%) [1]: 94%
Population Pyknosed Nuclei (%) [1]: 12%
Population Tubulin-Different-Phenotype (%) [1]: 40%
Total Cell Count [1]: 409
Population Apoptotic (%) [2]: 45%
Population Fragmented Nuclei (%) [2]: 5%
Population Healthy Nuclei (%) [2]: 84%
Population Mitochondria Different-Phenotype (%) [2]: 65%
Population Mitotic Cells (%) [2]: 54%
Population Pyknosed Nuclei (%) [2]: 10%
Population Tubulin-Different-Phenotype (%) [2]: 22%
Total Cell Count [2]: 360
Population Apoptotic (%) [3]: 43%
Population Fragmented Nuclei (%) [3]: 7%
Population Healthy Nuclei (%) [3]: 67%
Population Hoechst High Intensity Objects (%) [3]: 3%
Population Membrane Permeable-Phenotype (%) [3]: 0%
Population Mitochondria Different-Phenotype (%) [3]: 66%
Population Mitotic Cells (%) [3]: 56%
Population Normal (%) [3]: 96%
Population Pyknosed Nuclei (%) [3]: 25%
Population Tubulin-Different-Phenotype (%) [3]: 61%
Total Cell Count [3]: 247
Population Fragmented Nuclei (%) [4]: 9%
Population Healthy Nuclei (%) [4]: 76%
Population Hoechst High Intensity Objects (%) [4]: 18%
Population Mitochondria Different-Phenotype (%) [4]: 79%
Population Normal (%) [4]: 81%
Population Pyknosed Nuclei (%) [4]: 14%
Population Tubulin-Different-Phenotype (%) [4]: 59%
Total Cell Count [4]: 323
Population Apoptotic (%) [5]: 35%
Population Fragmented Nuclei (%) [5]: 6%
Population Healthy Nuclei (%) [5]: 80%
Population Hoechst High Intensity Objects (%) [5]: 3%
Population Membrane Permeable-Phenotype (%) [5]: 0%
Population Mitochondria Different-Phenotype (%) [5]: 38%
Population Mitotic Cells (%) [5]: 64%
Population Normal (%) [5]: 96%
Population Pyknosed Nuclei (%) [5]: 12%
Population Tubulin-Different-Phenotype (%) [5]: 25%
Total Cell Count [5]: 548
Population Apoptotic (%) [6]: 28%
Population Fragmented Nuclei (%) [6]: 7%
Population Healthy Nuclei (%) [6]: 83%
Population Hoechst High Intensity Objects (%) [6]: 4%
Population Mitochondria Different-Phenotype (%) [6]: 45%
Population Mitotic Cells (%) [6]: 71%
Population Normal (%) [6]: 95%
Population Pyknosed Nuclei (%) [6]: 9%
Population Tubulin-Different-Phenotype (%) [6]: 17%
Total Cell Count [6]: 444
Population Apoptotic (%) [7]: 46%
Population Fragmented Nuclei (%) [7]: 11%
Population Healthy Nuclei (%) [7]: 71%
Population Hoechst High Intensity Objects (%) [7]: 5%
Population Membrane Permeable-Phenotype (%) [7]: 1%
Population Mitochondria Different-Phenotype (%) [7]: 53%
Population Mitotic Cells (%) [7]: 53%
Population Normal (%) [7]: 94%
Population Pyknosed Nuclei (%) [7]: 17%
Population Tubulin-Different-Phenotype (%) [7]: 47%
Total Cell Count [7]: 334
Population Apoptotic (%) [8]: 50%
Population Fragmented Nuclei (%) [8]: 9%
Population Healthy Nuclei (%) [8]: 78%
Population Hoechst High Intensity Objects (%) [8]: 11%
Population Membrane Permeable-Phenotype (%) [8]: 0%
Population Mitochondria Different-Phenotype (%) [8]: 60%
Population Mitotic Cells (%) [8]: 50%
Population Normal (%) [8]: 88%
Population Pyknosed Nuclei (%) [8]: 11%
Total Cell Count [8]: 399
Population Apoptotic (%) [9]: 24%
Population Fragmented Nuclei (%) [9]: 12%
Population Healthy Nuclei (%) [9]: 79%
Population Hoechst High Intensity Objects (%) [9]: 3%
Population Membrane Permeable-Phenotype (%) [9]: 0%
Population Mitochondria Different-Phenotype (%) [9]: 28%
Population Mitotic Cells (%) [9]: 75%
Population Normal (%) [9]: 96%
Population Pyknosed Nuclei (%) [9]: 8%
Population Tubulin-Different-Phenotype (%) [9]: 14%
Total Cell Count [9]: 804
Population Apoptotic (%) [10]: 26%
Population Fragmented Nuclei (%) [10]: 11%
Population Healthy Nuclei (%) [10]: 81%
Population Hoechst High Intensity Objects (%) [10]: 1%
Population Mitochondria Different-Phenotype (%) [10]: 27%
Population Mitotic Cells (%) [10]: 73%
Population Normal (%) [10]: 98%
Population Pyknosed Nuclei (%) [10]: 7%
Total Cell Count [10]: 660
Population Apoptotic (%) [11]: 40%
Population Fragmented Nuclei (%) [11]: 10%
Population Healthy Nuclei (%) [11]: 74%
Population Hoechst High Intensity Objects (%) [11]: 5%
Population Membrane Permeable-Phenotype (%) [11]: 0%
Population Mitochondria Different-Phenotype (%) [11]: 48%
Population Mitotic Cells (%) [11]: 59%
Population Normal (%) [11]: 94%
Population Pyknosed Nuclei (%) [11]: 14%
Population Tubulin-Different-Phenotype (%) [11]: 43%
Total Cell Count [11]: 435
Population Apoptotic (%) [12]: 34%
Population Fragmented Nuclei (%) [12]: 11%
Population Healthy Nuclei (%) [12]: 80%
Population Membrane Permeable-Phenotype (%) [12]: 1%
Population Mitochondria Different-Phenotype (%) [12]: 39%
Population Mitotic Cells (%) [12]: 66%
Population Pyknosed Nuclei (%) [12]: 8%
Population Tubulin-Different-Phenotype (%) [12]: 41%
Total Cell Count [12]: 611

COc1cc(C(=O)N2CC[C@@H](O)[C@@H](N)C2)cc2nc(-c3cc4ccccc4n3CC3CC3)n(C)c12.Cl
Population Apoptotic (%) [1]: 48%
Population Fragmented Nuclei (%) [1]: 6%
Population Healthy Nuclei (%) [1]: 79%
Population Hoechst High Intensity Objects (%) [1]: 10%
Population Membrane Permeable-Phenotype (%) [1]: 0%
Population Mitochondria Different-Phenotype (%) [1]: 56%
Population Mitotic Cells (%) [1]: 51%
Population Normal (%) [1]: 89%
Population Pyknosed Nuclei (%) [1]: 13%
Population Tubulin-Different-Phenotype (%) [1]: 52%
Total Cell Count [1]: 398
Population Apoptotic (%) [2]: 70%
Population Fragmented Nuclei (%) [2]: 2%
Population Healthy Nuclei (%) [2]: 77%
Population Hoechst High Intensity Objects (%) [2]: 15%
Population Mitochondria Different-Phenotype (%) [2]: 71%
Population Mitotic Cells (%) [2]: 29%
Population Normal (%) [2]: 84%
Population Pyknosed Nuclei (%) [2]: 20%
Population Tubulin-Different-Phenotype (%) [2]: 37%
Total Cell Count [2]: 281
Population Apoptotic (%) [3]: 71%
Population Fragmented Nuclei (%) [3]: 5%
Population Healthy Nuclei (%) [3]: 66%
Population Hoechst High Intensity Objects (%) [3]: 21%
Population Membrane Permeable-Phenotype (%) [3]: 0%
Population Mitochondria Different-Phenotype (%) [3]: 90%
Population Mitotic Cells (%) [3]: 28%
Population Normal (%) [3]: 78%
Population Pyknosed Nuclei (%) [3]: 28%
Population Tubulin-Different-Phenotype (%) [3]: 79%
Total Cell Count [3]: 260
Population Fragmented Nuclei (%) [4]: 4%
Population Healthy Nuclei (%) [4]: 80%
Population Hoechst High Intensity Objects (%) [4]: 18%
Population Membrane Permeable-Phenotype (%) [4]: 2%
Population Mitochondria Different-Phenotype (%) [4]: 88%
Population Normal (%) [4]: 81%
Population Pyknosed Nuclei (%) [4]: 15%
Population Tubulin-Different-Phenotype (%) [4]: 72%
Total Cell Count [4]: 350
Population Apoptotic (%) [5]: 42%
Population Fragmented Nuclei (%) [5]: 9%
Population Healthy Nuclei (%) [5]: 77%
Population Hoechst High Intensity Objects (%) [5]: 6%
Population Membrane Permeable-Phenotype (%) [5]: 0%
Population Mitochondria Different-Phenotype (%) [5]: 42%
Population Mitotic Cells (%) [5]: 57%
Population Normal (%) [5]: 93%
Population Pyknosed Nuclei (%) [5]: 13%
Population Tubulin-Different-Phenotype (%) [5]: 33%
Total Cell Count [5]: 527
Population Apoptotic (%) [6]: 60%
Population Fragmented Nuclei (%) [6]: 7%
Population Healthy Nuclei (%) [6]: 79%
Population Hoechst High Intensity Objects (%) [6]: 12%
Population Mitochondria Different-Phenotype (%) [6]: 64%
Population Mitotic Cells (%) [6]: 39%
Population Normal (%) [6]: 87%
Population Pyknosed Nuclei (%) [6]: 12%
Population Tubulin-Different-Phenotype (%) [6]: 30%
Total Cell Count [6]: 363
Population Apoptotic (%) [7]: 58%
Population Fragmented Nuclei (%) [7]: 8%
Population Healthy Nuclei (%) [7]: 70%
Population Hoechst High Intensity Objects (%) [7]: 18%
Population Membrane Permeable-Phenotype (%) [7]: 0%
Population Mitochondria Different-Phenotype (%) [7]: 94%
Population Mitotic Cells (%) [7]: 41%
Population Normal (%) [7]: 81%
Population Pyknosed Nuclei (%) [7]: 20%
Population Tubulin-Different-Phenotype (%) [7]: 78%
Total Cell Count [7]: 312
Population Apoptotic (%) [8]: 65%
Population Fragmented Nuclei (%) [8]: 6%
Population Healthy Nuclei (%) [8]: 78%
Population Hoechst High Intensity Objects (%) [8]: 21%
Population Mitochondria Different-Phenotype (%) [8]: 92%
Population Mitotic Cells (%) [8]: 34%
Population Normal (%) [8]: 78%
Population Pyknosed Nuclei (%) [8]: 15%
Population Tubulin-Different-Phenotype (%) [8]: 74%
Total Cell Count [8]: 411
Population Apoptotic (%) [9]: 24%
Population Fragmented Nuclei (%) [9]: 9%
Population Healthy Nuclei (%) [9]: 79%
Population Hoechst High Intensity Objects (%) [9]: 5%
Population Membrane Permeable-Phenotype (%) [9]: 0%
Population Mitochondria Different-Phenotype (%) [9]: 37%
Population Mitotic Cells (%) [9]: 75%
Population Normal (%) [9]: 94%
Population Pyknosed Nuclei (%) [9]: 10%
Population Tubulin-Different-Phenotype (%) [9]: 28%
Total Cell Count [9]: 816
Population Apoptotic (%) [10]: 64%
Population Healthy Nuclei (%) [10]: 80%
Population Hoechst High Intensity Objects (%) [10]: 7%
Population Mitochondria Different-Phenotype (%) [10]: 48%
Population Mitotic Cells (%) [10]: 36%
Population Normal (%) [10]: 92%
Population Tubulin-Different-Phenotype (%) [10]: 22%
Total Cell Count [10]: 520
Population Apoptotic (%) [11]: 76%
Population Fragmented Nuclei (%) [11]: 13%
Population Healthy Nuclei (%) [11]: 68%
Population Hoechst High Intensity Objects (%) [11]: 18%
Population Membrane Permeable-Phenotype (%) [11]: 0%
Population Mitochondria Different-Phenotype (%) [11]: 89%
Population Mitotic Cells (%) [11]: 23%
Population Normal (%) [11]: 81%
Population Pyknosed Nuclei (%) [11]: 17%
Population Tubulin-Different-Phenotype (%) [11]: 81%
Total Cell Count [11]: 386
Population Healthy Nuclei (%) [12]: 75%
Population Hoechst High Intensity Objects (%) [12]: 23%
Population Mitochondria Different-Phenotype (%) [12]: 87%
Population Normal (%) [12]: 76%
Population Pyknosed Nuclei (%) [12]: 10%
Population Tubulin-Different-Phenotype (%) [12]: 74%
Total Cell Count [12]: 467
